Measured values published in ChEMBL document CHEMBL3822375, “Preclinical Characterization of 3β-(N-Acetyl l-cysteine methyl ester)-2aβ,3-dihydrogaliellalactone (GPA512), a Prodrug of a Direct STAT3 Inhibitor for the Treatment of Prostate Cancer” (J Med Chem, 2016).
Converted amounts (≈) assume the structure as drawn. Values belong to the compound of their own block, whether it stands above or below them. The source made the active and inactive calls. The rule behind the calls is not given here.

Legend:
Mus musculus [1] = assay: Apparent half life in mouse plasma assessed as galiellalactone level at 10 mg/kg, po by LC-MS/MS analysis; assay type: ADME, organism-based; details: in vivo
Summary of the method: (§1)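 Single dose to mice; oral, iv or ip as listed, in 5% DMSO/50 mM citrate buffer pH 4.0 (dosing solutions 0.5, 2 or 5 mg/mL). Oral dosing at 20 mL/kg. Terminal blood under barbiturate anaesthesia at eight time-points to 8 h, n=3 mice per time-point, EDTA plasma. Acetonitrile precipitation with internal standard, LC-MS/MS against plasma calibration lines. Non-compartmental analysis on mean data, trapezoidal AUC.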

Mus musculus [2] = assay: AUC (0 to t) in mouse plasma assessed as galiellalactone level at 10 mg/kg, po by LC-MS/MS analysis; assay type: ADME, organism-based; details: in vivo; summary of the method: as §1
Mus musculus [3] = assay: Tmax in mouse plasma assessed as galiellalactone level at 10 mg/kg, po by LC-MS/MS analysis; assay type: ADME, organism-based; details: in vivo
Mus musculus [4] = assay: AUC (0 to infinity) in mouse plasma assessed as galiellalactone level at 10 mg/kg, po by LC-MS/MS analysis; assay type: ADME, organism-based; set-up: dose 10 mg/kg, route oral, time infinity; details: in vivo; summary of the method: as §1
Mus musculus [5] = assay: Cmax in mouse plasma assessed as galiellalactone level at 10 mg/kg, po by LC-MS/MS analysis; assay type: ADME, organism-based; set-up: dose 10 mg/kg, route oral; details: in vivo; summary of the method: as §1
Hepatocyte = assay: Drug level in mouse hepatocytes treated with 3-beta-(N-Acetyl-L-cysteine methyl ester)-2a-beta,3-dihydrogaliellalactone measured after 2 hrs by UPLC-MS analysis; assay type: ADME, cell-based
Summary of the method: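 Cryopreserved mouse hepatocytes in Celsis InVitro HI medium, pH 7.4, 37 °C, with 10 µM initial compound from DMSO stock. Sampled at 0 and 120 min, quenched with an equal volume of acetonitrile, analysed by UPLC/Q-TOF-MS. Viability checked by Trypan blue.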

[6] = Half life of compound in acidic buffer at pH 1.2 at 10 uM by LC-MS analysis; assay type: physicochemical
Summary of the method: (§2)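 Compound diluted from DMSO (or methanol) stock to 10 µM, 2% solvent final, n=2. Matrix was 0.1 M PBS pH 7.4, or […] HCl with 2 mg/mL NaCl adjusted to pH 1.2. Mixed on a shaker; sampled at nominal 5, 15, 30 and 60 min plus T=0. LC-MS/MS with internal standard; % remaining relative to T=0. Formation of parent also monitored.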

[7] = Chemical stability of the compound in phosphate buffer saline assessed as half life at 10 uM at pH 7.4 by LC-MS/MS analysis; assay type: physicochemical; details: phosphate buffered saline; summary of the method: as §2
[8] = Apparent half life in mouse plasma at 1.25 mg/kg, iv by LC-MS/MS analysis; assay type: ADME, organism-based; details: read-out: t1/2(app); summary of the method: as §1
PC-3 [9] = assay: Cytotoxicity against human PC3 cells assessed as inhibition of cell viability at 3 uM after 72 hrs by WST-1 proliferation assay; assay type: functional, cell-based
Summary of the method: (§3)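 Cells in RPMI-1640 (DU145, LNCaP, LNCaP-IL6+) or HAM's F-12 (PC3) with 10% FBS. DU145 and LNCaP-IL6+ seeded at 2 000 cells/well, LNCaP and PC3 at 5 000 cells/well, adhered 24 h, then exposed to compound for 72 h. WST-1 absorbance read at 450 nm with 630 nm reference. Background subtracted; expressed as percent of untreated cells.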

LNCaP [10] = assay: Antiproliferative activity against human LNCAP cells at 3 uM after 72 hrs by WST-1 proliferation assay; assay type: functional, cell-based; summary of the method: as §3
[11] = Cmax in mouse plasma at 5 mg/kg, ip by LC-MS/MS analysis; assay type: ADME, organism-based; set-up: dose 5 mg/kg, route intraperitoneal; summary of the method: as §1
PC-3 [12] = assay: Antiproliferative activity against human PC3 cells at 3 uM after 72 hrs by WST-1 proliferation assay; assay type: functional, cell-based; summary of the method: as §3
[13] = Tmax in mouse plasma at 1.25 mg/kg, iv by LC-MS/MS analysis; assay type: ADME, organism-based
LNCaP [14] = assay: Cytotoxicity against human LNCAP cells expressing IL6 and pSTAT3 assessed as inhibition of cell viability at 3 uM after 72 hrs by WST-1 proliferation assay; assay type: functional, cell-based; summary of the method: as §3
[15] = Metabolic stability in mouse hepatocytes assessed as compound disappearance measured after 2 hrs by LC-MS/MS analysis; assay type: ADME, cell-based, Hepatocyte; details: read-out: Drug degradation
Summary of the method: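 Cryopreserved mouse hepatocytes incubated with an initial 10 µM test item (DMSO stock) in Celsis InVitro HI medium, pH 7.4, 37 °C. Cell viability checked by Trypan blue. Sampled at 0 and 120 min and stopped with an equal volume of acetonitrile. Analysed by UPLC/Q-TOF-MS.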

[16] = Efflux ratio of apparent permeability across apical to basolateral side over basolateral to apical side in human Caco2 cells at 20 uM measured after 120 mins by UPLC-MS/MS analysis; assay type: ADME, cell-based; details: caco-2, 2 h
Summary of the method: (§4)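 Caco-2 monolayers in Hanks' balanced salt solution with 10 mM Hepes, pH 7.4. Apical and basolateral transport measured at 20 µM test item. Both compartments sampled at 0, 60 and 120 min and analysed by UPLC-MS/MS.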

[17] = Volume of distribution in mouse plasma at 1.25 mg/kg, iv by LC-MS/MS analysis; assay type: ADME, organism-based
DU-145 [18] = assay: Antiproliferative activity against human DU145 cells expressing pSTAT3 at 3 uM after 72 hrs by WST-1 proliferation assay; assay type: functional, cell-based; summary of the method: as §3
[19] = Half life in mouse plasma by LC-MS/MS analysis; assay type: ADME, cell-free
[20] = Stability of compound assessed as compound disappearance measured after 2 hrs by LC-MS/MS analysis; assay type: physicochemical
Mus musculus [21] = assay: AUC (0 to t) in mouse plasma at 1.25 mg/kg, iv by LC-MS/MS analysis; assay type: ADME, organism-based; details: in vivo; summary of the method: as §1
Mus musculus [22] = assay: AUC (0 to infinity) in mouse plasma at 5 mg/kg, ip by LC-MS/MS analysis; assay type: ADME, organism-based; set-up: dose 5 mg/kg, route intraperitoneal, time infinity; details: in vivo; summary of the method: as §1
[23] = Solubility of the compound in phosphate buffer saline at pH 7.4 by LC-MS analysis; assay type: physicochemical; details: phosphate buffered saline
LNCaP [24] = assay: Antiproliferative activity against human LNCAP cells expressing IL6 and pSTAT3 at 3 uM after 72 hrs by WST-1 proliferation assay; assay type: functional, cell-based; summary of the method: as §3
[25] = Apparent half life in mouse plasma at 5 mg/kg, ip; assay type: ADME, organism-based
LNCaP [26] = assay: Cytotoxicity against human LNCAP cells assessed as inhibition of cell viability at 3 uM after 72 hrs by WST-1 proliferation assay; assay type: functional, cell-based; summary of the method: as §3
[27] = Tmax in mouse plasma at 5 mg/kg, ip by LC-MS/MS analysis; assay type: ADME, organism-based
[28] = Drug metabolism in S9 intestinal fraction (unknown origin) assessed as glutathione conjugate formation; assay type: ADME
DU-145 [29] = assay: Cytotoxicity against human DU145 cells expressing pSTAT3 assessed as inhibition of cell viability at 3 uM after 72 hrs by WST-1 proliferation assay; assay type: functional, cell-based; summary of the method: as §3
Mus musculus [30] = assay: AUC (0 to t) in mouse plasma at 5 mg/kg, ip by LC-MS/MS analysis; assay type: ADME, organism-based; details: in vivo; summary of the method: as §1
Mus musculus [31] = assay: AUC (0 to t) in mouse plasma at 10 mg/kg, po by LC-MS/MS analysis; assay type: ADME, organism-based; details: in vivo; summary of the method: as §1
[32] = Clearance in mouse plasma at 1.25 mg/kg, iv by LC-MS/MS analysis; assay type: ADME, organism-based; summary of the method: as §1
Mus musculus [33] = assay: AUC (0 to infinity) in mouse plasma at 1.25 mg/kg, iv by LC-MS/MS analysis; assay type: ADME, organism-based; set-up: dose 1.25 mg/kg, time infinity, route intravenous; details: in vivo; summary of the method: as §1
[34] = Cmax in mouse plasma at 1.25 mg/kg, iv by LC-MS/MS analysis; assay type: ADME, organism-based; set-up: dose 1.25 mg/kg, route intravenous; summary of the method: as §1
[35] = Half life in mouse plasma at 5 uM by LC-MS/MS analysis; assay type: ADME, cell-free
Summary of the method: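 Plasma of each species incubated at 37 °C with compound at 5 µM initial, 1% DMSO, n=2. Simvastatin and eucatropine run as controls. Aliquots taken at 0, 5, 15, 30 and 60 min and quenched with acetonitrile containing internal standard, then analysed by LC-MS/MS.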

Mus musculus [36] = assay: AUC (0 to infinity) in mouse plasma at 10 mg/kg, po by LC-MS/MS analysis; assay type: ADME, organism-based; set-up: dose 10 mg/kg, route oral, time infinity; details: in vivo; summary of the method: as §1
[37] = Apparent half life in mouse plasma at 10 mg/kg, po by LC-MS/MS analysis; assay type: ADME, organism-based; details: read-out: t1/2(app); summary of the method: as §1
[38] = Apparent permeability from apical to basolateral side in human Caco2 cells at 20 uM measured after 120 mins by UPLC-MS/MS analysis; assay type: ADME, cell-based; details: Caco-2; summary of the method: as §4
[39] = Antiproliferative activity against human DU145 cells after 72 hrs by WST-1 proliferation assay; assay type: functional, cell-based; details: DU-145, 72 h; summary of the method: as §3

t1/2(app) (Mus musculus [1]): 1.8 h
AUCt (Mus musculus [2]): 150 µg/mL/min
Tmax (Mus musculus [3]): 0.25 h
AUC (Mus musculus [4]): 155 µg/mL/min
Cmax (Mus musculus [5]): 1102 ng/mL
Compound: COC(=O)[C@H](CCS[C@H]1C2C(=O)O[C@@H]3CC[C@H](C[C@@H]1C)[C@]23O)NC(C)=O (some centres undefined)

Drug metabolism (Hepatocyte): metabolite_detected
half-life at 10 µM [6]: 1.9 h
half-life at 10 µM [7]: 0.9 h
Compound: CC(=O)N[C@@H](CS[C@H]1C2C(=O)O[C@@H]3CC[C@H](C[C@@H]1C)[C@]23O)C(=O)O (some centres undefined)

t1/2(app) (Mus musculus [1]): 3.15 h
AUCt (Mus musculus [2]): 7.8 µg/mL/min
Tmax (Mus musculus [3]): 0.25 h
AUC (Mus musculus [4]): 11 µg/mL/min
Cmax (Mus musculus [5]): 57 ng/mL
Compound: COC(=O)[C@H](CS[C@H]1C2C(=O)O[C@@H]3CC[C@H](C[C@@H]1C)[C@]23O)NC(=O)c1ccccc1F (some centres undefined)

half-life [8]: 2.17 h
Cmax [11]: 5520 ng/mL
Tmax [13]: 5 min
metabolised at 2 h [15]: 45%
Drug metabolism (Hepatocyte): metabolite_detected
Ratio [16]: 2
Vd [17]: 1.4 L/kg
half-life [19]: 1.23 h
Stability [20]: Stable
AUCt (Mus musculus [21]): 159 µg/mL/min
AUC (Mus musculus [22]): 372 µg/mL/min
solubility [23]: 143 µM (≈ 27.8 µg/mL)
half-life [25]: 2.4 h
Tmax [27]: 5 min
Drug metabolism [28]: metabolite_detected
AUCt (Mus musculus [30]): 351 µg/mL/min
AUCt (Mus musculus [31]): 5 µg/mL/min
clearance [32]: 7.3 mL/min/kg
AUC (Mus musculus [33]): 171 µg/mL/min
Cmax [34]: 2960 ng/mL
half-life at 10 µM [7]: > 9.8 h
half-life at 5 µM [35]: 1.23 h
AUC (Mus musculus [36]): 6 µg/mL/min
half-life [37]: 1.48 h
Papp A→B at 2 h, 20 µM [38]: 65.9 ×10⁻⁶ cm/s
Compound: C[C@@H]1C=C2C(=O)O[C@@H]3CC[C@H](C1)[C@]23O
inhibition (PC-3 [9]): inactive
Activity (LNCaP [10]): inactive
Activity (PC-3 [12]): inactive
inhibition (LNCaP [14]): Active
Activity (DU-145 [18]): Active
Activity (LNCaP [24]): Active
inhibition (LNCaP [26]): inactive
inhibition (DU-145 [29]): Active
IC50 [39]: 3.02 µM

half-life at 10 µM [7]: > 2.5 h
Compound: C[C@H]1C[C@H]2CC[C@H]3OC(=O)C([C@@H]1SCc1ccccc1)[C@@]23O (some centres undefined)
IC50 [39]: 9.68 µM

t1/2(app) (Mus musculus [1]): 1.08 h
AUCt (Mus musculus [2]): 20 µg/mL/min
Tmax (Mus musculus [3]): 0.5 h
AUC (Mus musculus [4]): 22 µg/mL/min
Cmax (Mus musculus [5]): 263 ng/mL
Compound: CCOC(=O)[C@H](CS[C@H]1C2C(=O)O[C@@H]3CC[C@H](C[C@@H]1C)[C@]23O)NC(C)=O (some centres undefined)

half-life at 10 µM [6]: > 2.5 h
half-life at 10 µM [7]: 0.233 h
Compound: C[C@H]1C[C@H]2CC[C@H]3OC(=O)C([C@@H]1SC[C@H](N)C(=O)O)[C@@]23O (some centres undefined)
IC50 [39]: 2.66 µM

half-life at 10 µM [7]: > 2.5 h
Compound: CC(=O)N[C@@H](CS[C@H]1C2C(=O)O[C@@H]3CC[C@H](C[C@@H]1C)[C@]23O)C(N)=O (some centres undefined)
IC50 [39]: 9.2 µM
